Data on four compounds can be found in ChEMBL document CHEMBL3232791, “Synthesis and antibacterial evaluation of amino acid-antibiotic conjugates” (2014).

What all share (format): functional
In assay [1] the test system is Staphylococcus aureus. The experiment in a line: Antibacterial activity against Staphylococcus aureus RN4220 assessed as growth inhibition at 4 ug/ml after 16 hrs by spectrophotometric analysis. Conditions: RN4220, 16 h, read-out: GI. In outline: (§1)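 Growth inhibition read as OD600 on 300 µL culture samples, with untreated control cultures taken as maximum growth. Percent inhibition = (OD600 control − OD600 treated) × 100 / OD600 control. Parent antibiotics and their conjugates were run in parallel at three concentrations per compound, in biological duplicate.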

Assay [2] has as its system Staphylococcus aureus. The experiment in a line: Antibacterial activity against Staphylococcus aureus RN4220 assessed as growth inhibition at 8 ug/ml after 16 hrs by spectrophotometric analysis. Conditions: RN4220, 16 h, read-out: GI. In outline: as §1
Assay [3] concerns Staphylococcus aureus. Put plainly: Antibacterial activity against Staphylococcus aureus RN4220 assessed as growth inhibition at 2 ug/ml after 16 hrs by spectrophotometric analysis. Conditions: RN4220, 16 h, read-out: GI. In outline:
as §1

For assay [4], the system named is Pseudomonas aeruginosa. The experiment in a line: Antibacterial activity against Pseudomonas aeruginosa PAO1 assessed as growth inhibition at 10 ug/ml after 16 hrs by spectrophotometric analysis. Conditions: PAO1, 16 h, read-out: GI. In outline:
as §1

Assay [5] deals with Pseudomonas aeruginosa. The experiment in a line: Antibacterial activity against Pseudomonas aeruginosa PAO1 assessed as growth inhibition at 40 ug/ml after 16 hrs by spectrophotometric analysis. Conditions: PAO1, 16 h, read-out: GI. In outline:
as §1

Assay [6] has as its system Pseudomonas aeruginosa. Put plainly: Antibacterial activity against Pseudomonas aeruginosa PAO1 assessed as growth inhibition at 20 ug/ml after 16 hrs by spectrophotometric analysis. Conditions: PAO1, 16 h, read-out: GI. In outline: as §1
Assay [7] concerns Bacillus subtilis. The experiment in a line: Antibacterial activity against Bacillus subtilis 168 assessed as growth inhibition at 0.4 ug/ml after 16 hrs by spectrophotometric analysis. Conditions: subsp. subtilis str. 168, 16 h, read-out: GI. In outline:
as §1

The test system of assay [8] is Bacillus subtilis. The experiment in a line: Antibacterial activity against Bacillus subtilis 168 assessed as growth inhibition at 0.2 ug/ml after 16 hrs by spectrophotometric analysis. Conditions: subsp. subtilis str. 168, 16 h, read-out: GI. In outline:
as §1

Assay [9] relates to Bacillus subtilis. Put plainly: Antibacterial activity against Bacillus subtilis 168 assessed as growth inhibition at 0.1 ug/ml after 16 hrs by spectrophotometric analysis. Conditions: subsp. subtilis str. 168, 16 h, read-out: GI. In outline:
as §1

The test system of assay [10] is Escherichia coli. The experiment in a line: Antibacterial activity against Escherichia coli DH5alpha assessed as growth inhibition at 0.5 ug/ml after 16 hrs by spectrophotometric method. Conditions: DH5[alpha], read-out: GI. In outline: as §1
Assay [11] relates to Escherichia coli. The experiment in a line: Antibacterial activity against Escherichia coli DH5alpha assessed as growth inhibition at 0.125 ug/ml after 16 hrs by spectrophotometric method. The following applies: DH5[alpha], read-out: GI. In outline: as §1
In assay [12] the test system is Escherichia coli. The experiment in a line: Antibacterial activity against Escherichia coli DH5alpha assessed as growth inhibition at 0.0635 ug/ml after 16 hrs by spectrophotometric method. The following applies: DH5[alpha], read-out: GI. In outline: as §1

For `O=C(NCC(=O)N1CCN(c2cc3c(cc2F)c(=O)c(C(=O)O)cn3C2CC2)CC1)OCc1ccccc1`, the inhibition of growth at 4 µg/mL in the assay with Staphylococcus aureus [1] worked out at 50.3%. Further, in the assay on Staphylococcus aureus [2], the inhibition of growth at 8 µg/mL was 70.8%. The inhibition of growth at 2 µg/mL with Staphylococcus aureus [3] is 45.7%. Besides, in the assay on Pseudomonas aeruginosa [4], the inhibition of growth at 10 µg/mL was -14%. Also, the inhibition of growth at 40 µg/mL with Pseudomonas aeruginosa [5] stood at 45%. Besides, the inhibition of growth at 20 µg/mL in the assay on Pseudomonas aeruginosa [6] is -1.56%. Also, the inhibition of growth at 0.4 µg/mL in the assay on Bacillus subtilis [7] is 94.2%. In the assay with Bacillus subtilis [8], the inhibition of growth at 0.2 µg/mL amounted to 16.2%. Besides, in the assay on Bacillus subtilis [9], the inhibition of growth at 0.1 µg/mL amounted to 18.5%. Besides, the inhibition of growth at 0.5 µg/mL in the assay with Escherichia coli [10] is 2.25%. Also, the inhibition of growth at 0.125 µg/mL in the assay with Escherichia coli [11] was -2.17%. The inhibition of growth at 0.0635 µg/mL in the assay with Escherichia coli [12] worked out at 1.86%.

`C[C@H](NC(=O)OCc1ccccc1)C(=O)N1CCN(c2cc3c(cc2F)c(=O)c(C(=O)O)cn3C2CC2)CC1`: the inhibition of growth at 4 µg/mL in the assay with Staphylococcus aureus [1] was found to be 46.1%. For the same compound, in the assay on Staphylococcus aureus [2], the inhibition of growth at 8 µg/mL amounted to 55.8%. For the same compound, the inhibition of growth at 2 µg/mL in the assay on Staphylococcus aureus [3] was determined as 23.2%. Further, the inhibition of growth at 10 µg/mL in the assay with Pseudomonas aeruginosa [4] was -13.3%. The inhibition of growth at 40 µg/mL in the assay with Pseudomonas aeruginosa [5] amounted to 58.2%. Further, the inhibition of growth at 20 µg/mL in the assay with Pseudomonas aeruginosa [6] is -2.13%. Besides, the inhibition of growth at 0.4 µg/mL in the assay on Bacillus subtilis [7] was determined as 91.9%. Further, the inhibition of growth at 0.2 µg/mL in the assay on Bacillus subtilis [8] was determined as 42.3%. In the assay on Bacillus subtilis [9], the inhibition of growth at 0.1 µg/mL was 12.6%. The inhibition of growth at 0.5 µg/mL in the assay with Escherichia coli [10] is -1.86%. Further, the inhibition of growth at 0.125 µg/mL in the assay with Escherichia coli [11] is -2.93%. Further, in the assay on Escherichia coli [12], the inhibition of growth at 0.0635 µg/mL is -0.72%.

In the case of `O=C(O)c1cn(C2CC2)c2cc(N3CCNCC3)c(F)cc2c1=O` [CIPROFLOXACIN], the inhibition of growth at 4 µg/mL in the assay on Staphylococcus aureus [1] was found to be 63.9%. The inhibition of growth at 8 µg/mL in the assay on Staphylococcus aureus [2] was determined as 75.3%. For the same compound, the inhibition of growth at 2 µg/mL in the assay with Staphylococcus aureus [3] stood at 48.4%. In addition, in the assay on Pseudomonas aeruginosa [4], the inhibition of growth at 10 µg/mL is 91.8%. For the same compound, the inhibition of growth at 40 µg/mL in the assay with Pseudomonas aeruginosa [5] amounted to 89.8%. In the assay on Pseudomonas aeruginosa [6], the inhibition of growth at 20 µg/mL turned out to be 91%. In addition, the inhibition of growth at 0.4 µg/mL with Bacillus subtilis [7] was 94.3%. In the assay on Bacillus subtilis [9], the inhibition of growth at 0.1 µg/mL is 30.4%. The inhibition of growth at 0.5 µg/mL in the assay with Escherichia coli [10] is 77%. For the same compound, in the assay with Escherichia coli [11], the inhibition of growth at 0.125 µg/mL is 52.3%. The inhibition of growth at 0.0635 µg/mL in the assay with Escherichia coli [12] is 32.5%.

For `O=C(NCCCC[C@H](NC(=O)OCc1ccccc1)C(=O)N1CCN(c2cc3c(cc2F)c(=O)c(C(=O)O)cn3C2CC2)CC1)OCc1ccccc1`, the inhibition of growth at 4 µg/mL in the assay with Staphylococcus aureus [1] amounted to 51.6%. Moreover, the inhibition of growth at 8 µg/mL in the assay on Staphylococcus aureus [2] is 62.9%. In addition, in the assay on Staphylococcus aureus [3], the inhibition of growth at 2 µg/mL was determined as 39.3%. Further, in the assay on Pseudomonas aeruginosa [4], the inhibition of growth at 10 µg/mL was found to be 87.1%. The inhibition of growth at 40 µg/mL in the assay with Pseudomonas aeruginosa [5] came to 84.2%. For the same compound, in the assay with Pseudomonas aeruginosa [6], the inhibition of growth at 20 µg/mL was found to be 89.7%. The inhibition of growth at 0.4 µg/mL in the assay with Bacillus subtilis [7] is 40.4%. In addition, in the assay with Bacillus subtilis [8], the inhibition of growth at 0.2 µg/mL stood at 12.7%. Besides, in the assay with Bacillus subtilis [9], the inhibition of growth at 0.1 µg/mL is 9.59%. The inhibition of growth at 0.5 µg/mL in the assay on Escherichia coli [10] was 38.9%. Moreover, the inhibition of growth at 0.125 µg/mL in the assay on Escherichia coli [11] turned out to be 4.12%. The inhibition of growth at 0.0635 µg/mL in the assay on Escherichia coli [12] was -0.2%.
